Test results reported in PMC2802674 (Carcinogenesis, 2009).

What was measured:
hepatic DNA = conditions: rats given 0.5 mmol/kg, 24 h, HPLC/MS/MS; cited from earlier work
ct-DNA = assay: Effect of Phase II conjugation activity on DNA adduct formation in vitro; type: biochemical; conditions: human liver S9, 1 μM [14C]amine, 6 h at 37°C, NAT cofactors
[1] = test system: AA8 CHO cells (NER proficient) and UV5 cells (NER deficient); type: cell-based, Chinese hamster; conditions: for cytotoxicity: AA8 and UV5 cells, absence of human liver S9, 100 μM–1 mM; for influence of NER status on cytotoxicity: UV5 (NER deficient) versus AA8 (NER proficient), absence of human liver S9
Summary of the method: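 AA8 (NER-proficient) and UV5 (NER-deficient; induced XPD/ERCC2 defect) CHO lines, neither expressing significant phase I or II enzymes, exposed to parent alkylanilines at 50 μM–1 mM without human liver S9. Viability was scored by trypan blue exclusion 24 h after treatment.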

[2] = test system: AA8 CHO cells (NER proficient) and UV5 cells (NER deficient); assay: aprt mutant fraction in AA8 and UV5 CHO cells, 8-azaadenine selection; type: cell-based, Chinese hamster; conditions: absence of human liver S9, 100 μM–1 mM
Summary of the method: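 AA8 (NER-proficient) and UV5 (NER-deficient, XPD/ERCC2 defect) CHO cells, neither expressing significant phase I or phase II enzymes, were exposed without human liver S9. Doses were parent alkylanilines at 50 μM–1 mM, or N-hydroxy and aminophenol metabolites at 5–500 μM. Mutant fraction at the heterozygous aprt locus was determined by 8-azaadenine selection.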

[3] = test system: CHO cells that are NER deficient (or proficient) and express mouse P4501A2 plus human aryl sulfotransferase or NAT genes; type: cell-based, Chinese hamster; conditions: for contribution of aryl sulfotransferase relative to NAT2: NER-deficient cells expressing CYP1A2 and either phase II enzyme; for potency in inducing both responses (cytotoxicity and mutagenicity), influence of NER status: cell lines expressing CYP1A2 and NAT2; for cytotoxicity: two cell lines both deficient in NER, one expressing CYP1A2 and NAT2, 100 μM –1 mM
Summary of the method: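 CHO lines derived from AA8 via UV5 (NER-deficient through an induced XPD/ERCC2 defect). UV5P3 carries mouse CYP1A2 cDNA and was further transfected with human aryl sulfotransferase (HAST1) or NAT2; NER-proficient counterparts were also used. Exposure to parent alkylanilines at 50 μM–1 mM, or to N-hydroxy or aminophenol metabolites at 5–500 μM. Viability was scored by trypan blue exclusion 24 h after treatment.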

[4] = test system: CHO cells that are NER deficient (or proficient) and express mouse P4501A2 plus human aryl sulfotransferase or NAT genes; type: cell-based, Chinese hamster; conditions: two cell lines both deficient in NER, one expressing CYP1A2 and NAT2, 100 μM –1 mM
Summary of the method: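 These are engineered CHO lines, heterozygous at aprt. UV5 (NER-deficient, XPD/ERCC2 defect) transfected with mouse CYP1A2, then human NAT2 or aryl sulfotransferase; NER-proficient counterparts were included. Parent alkylanilines were dosed at 50 μM–1 mM, and N-hydroxy or aminophenol metabolites at 5–500 μM. Mutant fraction was determined by 8-azaadenine selection.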

rat liver microsomes = conditions: unpublished results; cited from earlier work
human liver microsomes = conditions: unpublished results; cited from earlier work
[5] = test system: recombinant human P450s (1A1, 1A2, 1B1, 2A6 and 2E1); conditions: five recombinant human P450s tested; unpublished results; cited from earlier work
tissue DNA = conditions: C57/BL6 mice, dose ∼1 μmol/kg, accelerator mass spectrometry; cited from earlier work
male and female rats = conditions: dose-dependent; cited from earlier work
humans = conditions: ref International Agency for Cancer; cited from earlier work
bladder cancer [6] = conditions: population-based study, Los Angeles county; cited from earlier work
Salmonella typhimurium = conditions: multiple bacterial strains, presence or absence of exogenous activating systems; cited from earlier work
Escherichia coli = conditions: cited from earlier work
[7] = test system: mouse L5178Y lymphoma cells; conditions: with and without exogenous metabolic activation; cited from earlier work
[8] = test system: Chinese hamster ovary (CHO) cells; conditions: with and without exogenous metabolic activation; cited from earlier work
E.coli K12 = conditions: host-mediated assay after feeding to mice; cited from earlier work
Drosophila melanogaster = conditions: feeding or injecting; cited from earlier work
bone marrow of male mice = conditions: oral doses of up to 375 mg/kg/day; cited from earlier work
rat hepatocytes = conditions: cited from earlier work
[9] = test system: human lymphoblastoid TK6 cells; conditions: cited from earlier work; for cell death: TK6 cells; for viability: TK6 cells exposed to millimolar concentrations
Calf thymus DNA = assay: Formation of DNA adducts by [14C]alkylanilines in vitro with human hepatic S9; type: biochemical; conditions: human S9, 25–1000 nM alkylaniline (Figure 3)
Summary of the method: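 Calf thymus DNA (1 mg/ml) was incubated with human hepatic S9 (2 mg/ml) in 50 mM Tris pH 7.4 with NADPH regeneration (1.3 mM NADP+, 3.3 mM glucose-6-phosphate, 3.3 mM MgCl2, 0.1 U G6P dehydrogenase) and [14C]alkylaniline at 25, 100 or 1000 nM. Purified DNA-bound radiolabel was measured by accelerator mass spectrometry, as adducts per 10^8 nucleotides (±SD; N = 4).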

[10] = test system: S9 from human, rat, dog and mouse liver; conditions: cited from earlier work
[11] = test system: HPRT gene of human lymphoblastoid TK6 cells; conditions: cited from earlier work
[12] = test system: 12-O-tetradecanoyl phorbol 13-acetate responsive element and nuclear factor-kappaB-binding activity; conditions: in an ROS-dependent fashion; cited from earlier work
Nrf2 = conditions: in vivo in mice; cited from earlier work
mice = conditions: oral administration, hydrochloride salt, ref International Agency for Cancer; cited from earlier work
rats = conditions: oral administration, hydrochloride salt, ref International Agency for Cancer; cited from earlier work
bladder cancer [13] = conditions: occupationally exposed workers; cited from earlier work
[14] = rats, urine; cited from earlier work

Cc1ccc(N)c(C)c1 [2,4-dimethylaniline]
hepatic DNA adducts (hepatic DNA): < 3.2 adducts per 10^8 normal bases

Cc1cccc(C)c1N [2,6-DMA, 2,6-dimethylaniline]
decrease of DNA adduct level by promotion of NAT activity (ct-DNA): 78% | cytotoxicity [1]: cytotoxic | influence of NER status on cytotoxicity [1]: enhanced by NER deficiency | mutagenicity [2]: not mutagenic | contribution of aryl sulfotransferase relative to NAT2 [3]: more effective in potentiating cytotoxicity but not mutagenicity | potency in inducing both responses (cytotoxicity and mutagenicity), influence of NER status [3]: greatly enhanced in the NER-deficient cells | cytotoxicity [3]: cytotoxic | mutagenicity [4]: mutagenic only in cells expressing the metabolizing enzymes | conversion to the corresponding hydroxylamine (rat liver microsomes): undetectable activity | conversion to the corresponding hydroxylamine (human liver microsomes): readily apparent | N-hydroxylation activity [5]: only 2A6 exhibited N-hydroxylation activity | hepatic DNA adducts (hepatic DNA): < 3.2 adducts per 10^8 normal bases | labeling of tissue DNA (tissue DNA): detectable labeling of DNA | tumour induction (male and female rats): inducing carcinomas and papillary adenomas of the nasal cavity | carcinogenicity category (humans): Group 2B | association with bladder cancer risk (bladder cancer [6]): independently associated with risk for development of bladder cancer | mutagenicity (Salmonella typhimurium): neither mutagenic | activity in DNA damage and repair assay (Escherichia coli): nor was it active | mutation induction [7]: induced mutations | genotoxic effects induced [8]: sister chromatid exchange and chromosomal aberrations | genotoxic effect (E.coli K12): No genotoxic effect | sex-linked recessive lethal effect (Drosophila melanogaster): nor was feeding or injecting it effective | micronuclei (bone marrow of male mice): No increase of micronuclei | unscheduled DNA synthesis (rat hepatocytes): did not induce unscheduled DNA synthesis | cell death [9]: induced cell death

Cc1cc(C)cc(N)c1 [3,5-DMA, 3,5-dimethylaniline]
enhancement of DNA adduct formation by promotion of NAT activity (ct-DNA): 53% | cytotoxicity [1]: cytotoxic | influence of NER status on cytotoxicity [1]: enhanced by NER deficiency | mutagenicity [2]: not mutagenic | contribution of aryl sulfotransferase relative to NAT2 [3]: more effective in potentiating cytotoxicity but not mutagenicity | potency in inducing both responses (cytotoxicity and mutagenicity), influence of NER status [3]: greatly enhanced in the NER-deficient cells | cytotoxicity [3]: cytotoxic | mutagenicity [4]: mutagenic only in cells expressing the metabolizing enzymes | labeling of tissue DNA (tissue DNA): detectable labeling of DNA | association with bladder cancer risk (bladder cancer [6]): independently associated with risk for development of bladder cancer | cell death [9]: induced cell death

CCc1cccc(N)c1 [3-EA, 3-ethylaniline]
DNA binding of 3-EA compared with the other two alkylanilines (Calf thymus DNA): nearly identical to ∼6-fold less | decrease of DNA adduct level by promotion of NAT activity (ct-DNA): 28% | N-hydroxylation rate compared with 3,5-DMA or 2,6-DMA [10]: several times greater | labeling of tissue DNA (tissue DNA): detectable labeling of DNA | association with bladder cancer risk (bladder cancer [6]): independently associated with risk for development of bladder cancer | viability [9]: did not cause reduced viability

Nc1ccc(-c2ccccc2)cc1 [4-aminobiphenyl, reference compound]
hepatic DNA adducts (hepatic DNA): ~500 adducts per 10^8 normal bases

CCc1cccc(NO)c1 [N-hydoxy-3-EA]
viability [9]: did not cause reduced viability

Cc1cc(C)cc(NO)c1 [N-hydroxy-3,5-DMA]
HPRT mutagenicity [11]: mutagenic

N[C@@H](CCC(=O)N[C@@H](CSc1cc(O)c(SC[C@H](NC(=O)CC[C@H](N)C(=O)O)C(=O)NCC(=O)O)c(SC[C@H](NC(=O)CC[C@H](N)C(=O)O)C(=O)NCC(=O)O)c1O)C(=O)NCC(=O)O)C(=O)O [TGHQ, 2,3,5-tris-(glutathion-S-yl)hydroquinone]
effect on TRE and NF-kappaB-binding activity [12]: modulates

CC(=O)Nc1ccc(O)cc1 [acetaminophen]
Nrf2 nuclear translocation (Nrf2): can initiate nuclear translocation of Nrf2

Cc1ccccc1N [o-toluidine]
tumour induction (mice): increased incidence of haemangiomas and haemangiosarcomas and hepatocellular carcinomas or adenomas | tumour induction (rats): increased the incidence of tumours in multiple organs | carcinogenicity category (humans): Group 1 | human carcinogenicity finding (bladder cancer [13]): is indeed a human bladder carcinogen | production of an N-hydroxylamine in vivo [14]: urinary excretion of N-hydroxy-o-toluidine
